The record followed here is ChEMBL document CHEMBL1165914, “Characterization of 4-methyl-2-oxo-1,2-dihydroquinolin-6-yl acetate as an effective antiplatelet agent” (2010).

The species entered for assay [1] is Homo sapiens. In words: Inhibition of human platelet CRTAase assessed as inhibition of acetylation of glutathione S-transferase. As to conditions: concentration not given here. On the set-up: concentration or dose not given beside the values. In a few lines: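 Platelet lysate as enzyme source. Acetoxy substrate preincubated with CRTAase and GST in potassium phosphate buffer pH 6.5, 37 °C, 10 min; GSH and CDNB then added and absorbance read at 340 nm. Activity unit is % inhibition of GST activity; mean of five observations.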

Assay [2] relates to Rattus norvegicus. In words: Ex vivo antiplatelet activity in Sprague-Dawley rat platelets assessed as inhibition of arachidonic acid-induced platelet aggregation at 133 umole/kg, po after 24 hrs by aggregometry. Format: functional, organism-based. In a few lines:
(§1)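 Rats dosed orally and killed 24 h later. Blood taken by cardiac puncture and centrifuged as for PRP/PPP preparation (180g 10 min; 2500g 10 min). ADP- or AA-induced aggregation then measured by light-transmittance aggregometry.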

Assay [3] relates to Rattus norvegicus. The experiment in a line: Inhibition of COX1 in po dosed Sprague-Dawley rat after 24 hrs by ELISA. Format: functional, organism-based.
In assay [4] the test system is Rattus norvegicus. In words: Ex vivo antiplatelet activity in Sprague-Dawley rat platelets assessed as inhibition of ADP-induced platelet aggregation at 133 umole/kg, po after 24 hrs by aggregometry. Format: functional, organism-based. Summed up: as §1
Assay [5] deals with Platelet. In words: Antiplatelet activity in human platelet rich plasma assessed as inhibition of ADP-induced platelet aggregation measured for 6 mins by aggregometry. The assay is classed as functional.
Assay [6] is filed under the species Homo sapiens. In words: Activation of human platelet NOS assessed as increase in nitric oxide level by flow cytometry. In a few lines:
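Platelets incubated with compounds, then intracellular NO measured by flow cytometry following the Imrich and Kobzik method.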

The test system of assay [7] is Platelet. In words: Antiplatelet activity in human platelet rich plasma assessed as inhibition of arachidonic acid-induced platelet aggregation measured for 6 mins by aggregometry. Format: functional.
Assay [8] concerns Rattus norvegicus. In words: Inhibition of COX1 in po dosed Sprague-Dawley rat after 24 hrs by ELISA relative to control. The assay is classed as functional.

Molecules are shown by their SMILES. Calls of active or inactive are those of the source. No cut-off for these calls is given here.

In the case of `CCc1c(C)c2cccc(OC(C)=O)c2[nH]c1=O`, in assay [1], the inhibition stood at 11.5%.
Same read-out and setting: as for `CCCCCCc1c(C)c2cc(OC(C)=O)ccc2[nH]c1=O`, the figure is 7%.
Turning to `CC(=O)Oc1ccccc1C(=O)O`, the inhibition entry in assay [2], in assay [3] and in assay [4] was “Active” in each case.
On to `CCOC(=O)Cn1c(=O)cc(C)c2ccc(OC(C)=O)cc21`, for which, in assay [5], the inhibition entry is “Active”. Besides, the inhibition in assay [1] is 10%.
For the molecule `CCCCCCc1c(C)c2ccc(OC(C)=O)cc2[nH]c1=O`, in assay [1], the inhibition was 2%.
With `Cc1cc(=O)[nH]c2ccc(O)cc12`, the inhibition result in assay [2], in assay [3] and in assay [4] was “inactive” each time. In addition, in assay [1], the inhibition came out at 0%.
`CCOC(=O)COc1cc(C)c2ccc(OC(C)=O)cc2n1`: the inhibition result in assay [5] was “inactive”. In addition, the inhibition in assay [1] is 13.2%.
As for `CC(=O)Oc1ccc2c(C)cc(=O)[nH]c2c1`, the inhibition entry in assay [5] is “Active”. Also, in assay [6], the result was Active. Moreover, in assay [1], the inhibition is 13.2%.
With `CCOC(=O)COc1cc(C)c2cc(OC(C)=O)ccc2n1`, the inhibition entry in assay [5] is “inactive”. Also, the inhibition in assay [1] is 28.6%.
On to `CCCCCCc1c(C)c2cccc(OC(C)=O)c2[nH]c1=O`, for which the inhibition in assay [1] is 0%.
With `CCc1c(C)c2cc(OC(C)=O)ccc2[nH]c1=O`, in assay [1], the inhibition is 26%.
As for `CC(=O)Oc1ccc2[nH]c(=O)cc(C)c2c1`, the inhibition entry in assay [2], in assay [7], in assay [5] and in assay [4] was “Active” throughout. In addition, in assay [6], the outcome was Active. Also, the inhibition in assay [1] was found to be 31%. Besides, the “fold change (FC)” value in assay [8] is 3.5.
As to `CCOC(=O)Cn1c(=O)cc(C)c2cc(OC(C)=O)ccc21`, in assay [5], the inhibition entry is “Active”. The inhibition in assay [1] worked out at 23%.
For the molecule `CC(=O)Oc1cccc2c(C)cc(=O)[nH]c12`, the inhibition result in assay [5] is “Active”. Moreover, the result in assay [6] was Active. Also, the inhibition in assay [1] came out at 12%.
`CC(=O)Oc1cc(=O)[nH]c2ccccc12`: in assay [1], the inhibition was 0%.
As for `CCc1c(C)c2ccc(OC(C)=O)cc2[nH]c1=O`, the inhibition in assay [1] turned out to be 13%.
